Five molecules from ChEMBL document CHEMBL4266019, “Discovery and Structure-Activity-Relationship Study of N-Alkyl-5-hydroxypyrimidinone Carboxamides as Novel Antitubercular Agents Targeting Decaprenylphosphoryl-β-d-ribose 2'-Oxidase” (J Med Chem, 2018) can be followed below.

For assay [1], the system named is Mycobacterium tuberculosis. Description: Antitubercular activity against Mycobacterium tuberculosis H37Rv harboring dprE1-dprE2 mutant after 10 days in absence of anhydrotetracycline. Format: functional, organism-based. The essentials: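 DprE12–TetON1 strain (H37Rv with integrated attL5 plasmid constitutively expressing dprE1, dprE2, aftA, embC) washed and diluted to OD580nm 0.01 in drug-free 7H9-based medium. Half received anhydrotetracycline 500 ng/mL. Tested against 14-point 2-fold dilutions, 1% DMSO final, at 37 °C, 5% CO2. OD580nm read at day 10. BTZ043 and TCA1 served as positive controls.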

Assay [2] has as its system T1, Decaprenylphosphoryl-beta-D-ribose oxidase (Mycobacterium tuberculosis (strain ATCC 25618 / H37Rv)), P9WJF1 [Y314C].
T1 sequence (whole entry): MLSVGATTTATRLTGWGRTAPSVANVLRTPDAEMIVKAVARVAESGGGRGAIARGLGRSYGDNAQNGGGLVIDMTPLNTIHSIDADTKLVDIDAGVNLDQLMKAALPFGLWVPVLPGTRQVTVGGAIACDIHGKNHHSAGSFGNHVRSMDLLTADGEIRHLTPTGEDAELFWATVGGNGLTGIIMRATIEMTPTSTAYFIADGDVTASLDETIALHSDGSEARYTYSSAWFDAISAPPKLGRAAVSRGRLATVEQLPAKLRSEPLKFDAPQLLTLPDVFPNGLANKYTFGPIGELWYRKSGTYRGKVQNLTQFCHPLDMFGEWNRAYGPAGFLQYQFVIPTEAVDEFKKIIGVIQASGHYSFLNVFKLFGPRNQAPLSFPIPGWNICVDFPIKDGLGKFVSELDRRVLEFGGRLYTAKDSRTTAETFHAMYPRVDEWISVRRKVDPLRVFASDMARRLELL
Description: Inhibition of DprE1 Y314C mutant in Mycobacterium tuberculosis H37Rv assessed as bacterial growth inhibition after 4 weeks.

For assay [3], the system named is T2, Decaprenylphosphoryl-beta-D-ribose oxidase (Mycobacterium tuberculosis (strain ATCC 25618 / H37Rv)), P9WJF1 [Y314H].
T2 sequence (whole entry): T1 sequence (whole entry) with C314H
Description: Inhibition of DprE1 Y314H mutant in Mycobacterium tuberculosis H37Rv assessed as bacterial growth inhibition after 4 weeks. The essentials:
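Resistant mutants were selected by plating 10^7–10^9 H37Rv cells on 7H11/OADC containing 2×, 5× or 10× MIC, with drug-free plates for counts, at 37 °C for 4 weeks. Colonies from 10× MIC were regrown in 7H9/ADC and MIC-tested. Genomes were sequenced after CTAB DNA isolation.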

Assay [4] concerns T3, Decaprenylphosphoryl-beta-D-ribose oxidase (Mycobacterium tuberculosis (strain ATCC 25618 / H37Rv)), P9WJF1 [N364S].
T3 sequence (whole entry): T1 sequence (whole entry) with C314Y, N364S
Description: Inhibition of DprE1 N364S mutant in Mycobacterium tuberculosis H37Rv assessed as bacterial growth inhibition after 4 weeks.

The test system of assay [5] is T4, Decaprenylphosphoryl-beta-D-ribose oxidase (Mycobacterium tuberculosis (strain ATCC 25618 / H37Rv)), P9WJF1 [P116S].
T4 sequence (whole entry): T1 sequence (whole entry) with P116S, C314Y
Description: Inhibition of DprE1 P116S mutant in Mycobacterium tuberculosis H37Rv assessed as bacterial growth inhibition after 4 weeks.

In assay [6] the test system is Mycobacterium tuberculosis H37Rv. Description: Ratio of MIC for inhibition of DprE1 Y314H mutant-mediated growth of Mycobacterium tuberculosis H37Rv to MIC for inhibition of DprE1-mediated growth of Mycobacterium tuberculosis H37Rv. The essentials: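 Resistant mutants were selected by plating 10^7, 10^8 and 10^9 H37Rv cells on 7H11/OADC agar containing 2×, 5× and 10× MIC of the hit compound, then incubating at 37 °C for 4 weeks. Colonies from 10× MIC plates were grown in 7H9/ADC and MIC-tested against the parental strain. Whole-genome sequencing found the DprE1 Y314H mutation.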

Residue numbers refer to the chain shown, from its start. Values after ≈ are worked out from the molar mass of the structure shown. Active and inactive are the calls of the source. The rule behind the calls is not given here.

For `CC[C@@H](CO)NCCN[C@@H](CC)CO`, the outcome in assay [1] was Active.

As for `CC(NC(=O)c1nc(Cc2ccccc2C(F)(F)F)n(C)c(=O)c1O)c1ccccc1` (centres undefined), in assay [1], the result was inactive.

Turning to `Cn1c(Cc2ccccc2C(F)(F)F)nc(C(=O)NCc2ccccc2)c(O)c1=O`, the MIC in assay [2] is 25 µM (≈ 10.4 µg/mL); in assay [3] it was over 50 µM; in assay [4] it was 2.34 µM (≈ 0.977 µg/mL); in assay [5], 18.8 µM (≈ 7.85 µg/mL). Besides, the Ratio in assay [6] was over 16.

In the case of `CCOC(=O)NC(=O)c1ccsc1NC(=O)c1nc2ccccc2s1`, the result in assay [1] was Active.

On to `C[C@H]1COC2(CCN(c3nc(=O)c4cc(C(F)(F)F)cc([N+](=O)[O-])c4s3)CC2)O1`, for which the result in assay [1] was Active.
